The values that follow come from PMC7427514 (Chem, 2020).

The target in one series is T1, KCC2 (Homo sapiens, UniProt Q9H2X9).
T1 sequence (Q9H2X9 1-1139): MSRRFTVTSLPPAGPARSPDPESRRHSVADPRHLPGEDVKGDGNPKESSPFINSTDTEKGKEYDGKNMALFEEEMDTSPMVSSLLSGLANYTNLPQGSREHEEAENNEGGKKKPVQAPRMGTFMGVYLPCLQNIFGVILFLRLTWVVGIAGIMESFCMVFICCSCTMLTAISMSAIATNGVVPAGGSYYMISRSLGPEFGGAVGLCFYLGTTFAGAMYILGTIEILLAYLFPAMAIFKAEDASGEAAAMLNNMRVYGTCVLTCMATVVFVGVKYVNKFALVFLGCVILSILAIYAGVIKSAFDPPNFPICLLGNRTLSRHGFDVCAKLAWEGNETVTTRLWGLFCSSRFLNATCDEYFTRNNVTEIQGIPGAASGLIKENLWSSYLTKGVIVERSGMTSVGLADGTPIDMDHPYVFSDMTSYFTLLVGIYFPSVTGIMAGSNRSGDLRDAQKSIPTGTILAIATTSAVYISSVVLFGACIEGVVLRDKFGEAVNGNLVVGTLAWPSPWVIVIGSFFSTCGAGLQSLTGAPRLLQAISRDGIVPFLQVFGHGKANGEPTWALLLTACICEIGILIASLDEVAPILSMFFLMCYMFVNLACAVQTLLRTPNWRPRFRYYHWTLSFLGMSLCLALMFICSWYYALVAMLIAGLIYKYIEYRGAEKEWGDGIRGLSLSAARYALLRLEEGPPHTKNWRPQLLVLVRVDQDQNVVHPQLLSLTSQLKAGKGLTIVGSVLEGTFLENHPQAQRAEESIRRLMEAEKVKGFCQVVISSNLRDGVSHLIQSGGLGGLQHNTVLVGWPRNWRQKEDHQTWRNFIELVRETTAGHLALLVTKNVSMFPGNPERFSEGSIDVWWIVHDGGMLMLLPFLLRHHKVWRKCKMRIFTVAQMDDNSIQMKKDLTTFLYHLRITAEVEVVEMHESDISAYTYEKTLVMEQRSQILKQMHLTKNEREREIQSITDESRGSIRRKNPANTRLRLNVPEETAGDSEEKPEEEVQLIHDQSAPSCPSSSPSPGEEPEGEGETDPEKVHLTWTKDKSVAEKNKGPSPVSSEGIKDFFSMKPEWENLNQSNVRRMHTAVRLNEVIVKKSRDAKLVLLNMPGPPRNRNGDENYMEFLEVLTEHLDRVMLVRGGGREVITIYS
Description: Tl influx assay in KCC2-transfected HEK293 cells. The series is classed as cell-based. Conditions: 10 μM, versus control DMSO, mean ± SEM. In outline:
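KCC2 (in PRK5)- or mock-transfected HEK293 cells were loaded for 1 h with Tl-sensitive dye (1:1,000) and probenecid (1:100) in Cl−-free hypotonic solution, washed, then treated with test compound with 100 μM ouabain. Fluorescence (ex 485/em 535 nm) was read for 20 s baseline, 20 s after TlSO4 (2 mM final), then 60 s after NaCl (74 mM final). Mock ΔF/F0 (last 10 s) was subtracted; fluorescence increase is expressed as % of DMSO control.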

In another series the test system is VPA mice and controls. Description: Diuresis analysis in VPA mice and controls. The series is classed as in vivo, mouse. Particulars: 0.2 mg kg−1 IP; young adult control and VPA mice; relative to vehicle. The gist of the method:
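VPA-model offspring were from C57BL/6J dams given 600 mg/kg VPA i.p. in PBS at gestational day 12.5; controls were included. Mice of both sexes received one i.p. dose of vehicle or test compound at 0.2 mg/kg, from a 1 mg/mL DMSO stock diluted in PBS to 0.02 mg/mL and injected at 10 μL/g. Urine volume was collected for 120 min.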

The target in a further series is T2, NKCC2 (Homo sapiens, UniProt Q13621).
T2 sequence (Q13621 1-1099): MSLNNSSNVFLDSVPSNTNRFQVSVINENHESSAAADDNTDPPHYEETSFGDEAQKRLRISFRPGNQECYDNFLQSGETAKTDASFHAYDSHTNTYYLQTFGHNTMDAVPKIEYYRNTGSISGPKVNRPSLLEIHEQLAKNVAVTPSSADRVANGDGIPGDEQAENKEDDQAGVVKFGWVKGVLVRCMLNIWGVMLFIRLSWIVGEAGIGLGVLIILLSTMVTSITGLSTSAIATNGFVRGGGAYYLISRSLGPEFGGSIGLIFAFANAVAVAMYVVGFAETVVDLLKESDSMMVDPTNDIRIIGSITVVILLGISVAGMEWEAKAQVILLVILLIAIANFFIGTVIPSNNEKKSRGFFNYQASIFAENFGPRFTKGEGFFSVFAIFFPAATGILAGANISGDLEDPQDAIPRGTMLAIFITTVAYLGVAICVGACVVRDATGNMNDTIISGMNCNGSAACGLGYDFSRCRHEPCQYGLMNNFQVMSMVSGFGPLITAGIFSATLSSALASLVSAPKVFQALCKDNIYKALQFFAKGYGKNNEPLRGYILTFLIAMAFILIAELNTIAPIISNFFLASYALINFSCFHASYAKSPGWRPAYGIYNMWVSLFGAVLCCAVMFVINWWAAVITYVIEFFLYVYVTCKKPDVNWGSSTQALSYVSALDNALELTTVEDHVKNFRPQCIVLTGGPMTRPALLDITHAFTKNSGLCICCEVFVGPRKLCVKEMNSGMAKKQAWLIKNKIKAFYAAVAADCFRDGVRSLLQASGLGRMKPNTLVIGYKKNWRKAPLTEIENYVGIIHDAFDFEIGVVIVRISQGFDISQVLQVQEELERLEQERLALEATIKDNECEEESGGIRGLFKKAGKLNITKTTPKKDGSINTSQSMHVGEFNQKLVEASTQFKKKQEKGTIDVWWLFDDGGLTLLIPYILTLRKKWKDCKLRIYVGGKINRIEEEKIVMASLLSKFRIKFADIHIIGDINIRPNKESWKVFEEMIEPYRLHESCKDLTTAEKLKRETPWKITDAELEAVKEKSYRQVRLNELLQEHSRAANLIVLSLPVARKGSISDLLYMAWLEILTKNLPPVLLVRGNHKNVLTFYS
Briefly: Cl− influx assay in NKCC2-transfected HEK293 cells. The series is classed as cell-based. Particulars: HEK293, read-out: NKCC2 inhibition. The gist of the method:
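HEK293 cells were co-transfected by lipofection with NKCC2 (in PRK5) or empty vector plus membrane-tagged Cl−-sensitive YFP, replated after 4 h, and assayed at 48 h. Test compound (10 or 100 μM) was applied for 30 min in Cl−-free hypotonic HEPES buffer, pH 7.4. Fluorescence (ex 485/em 535 nm) was read for 20 s baseline and 60 s after NaCl (74 mM final). Fluorescence decrease is expressed as % of DMSO control; four independent experiments, mean ± SEM.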

Series [1] concerns Ts65Dn mice and WT littermates. Description: Diuresis analysis in Ts65Dn mice and WT littermates. The series is classed as in vivo, mouse. Particulars: 0.2 mg kg−1 IP; adult WT and Ts65Dn mice; relative to vehicle. In outline: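 Adult (P60–120) Ts65Dn mice and WT littermates of both sexes received one i.p. dose of vehicle or test compound at 0.2 mg/kg. The dose was given from a 1 mg/mL DMSO stock diluted in PBS to 0.02 mg/mL and injected at 10 μL/g. Urine volume was collected for 2 h, after which mice were returned to home cages.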

The test system of series [2] is valproic acid (VPA) mouse model of ASD. Description: Grooming test in VPA mice. Conditions: 0.2 mg kg−1 IP daily, chronic. The series is classed as in vivo. The gist of the method:
(§1)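 Male VPA-model mice (prenatal VPA 600 mg/kg i.p. at gestational day 12.5) and controls, 6–8 weeks old, were randomized to vehicle (2% DMSO in saline) or test compound 0.2 mg/kg i.p. daily for 21–28 days. Tests started after 1 week of treatment, 1 h post-injection, and were video-scored manually by a blind operator.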

Series [3] shares this test system. Briefly: Male-female interaction test in VPA mice. The series is classed as in vivo. Conditions: 0.2 mg kg−1 IP daily, chronic. The gist of the method:
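Male VPA-model mice (6–8 weeks) and controls were dosed i.p. daily with vehicle or test compound at 0.2 mg/kg, with testing 1 h post-injection after at least 1 week of treatment. Each male was placed alone in a cage and habituated for 5 min. An unfamiliar C57BL/6J female was then introduced, and behavior was recorded for 5 min and scored blind.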

For the next series, the system named is GABAA receptors. Description: Voltage-clamp recordings of GABA-evoked currents in neuronal cultures. The series is classed as cell-based. Particulars: 10 μM bath application; 12–20 DIV hippocampal mouse neurons. The gist of the method:
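Cultured hippocampal mouse neurons at DIV12–20 were voltage-clamped at 22–24°C in extracellular solution. GABA-evoked currents (average of five sweeps) were recorded before and after bath application of test compound (10 μM). Cells with access resistance >25 MΩ or with >20% variation in GABA-current peak were excluded. Signals were sampled at 20 kHz and low-pass filtered at 10 kHz.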

Series [4] concerns valproic acid (VPA) mouse model of ASD. Description: Marble burying test in VPA mice. The series is classed as in vivo. Particulars: 0.2 mg kg−1 IP daily, chronic. In outline: as §1
Series [5] has as its system 3DIV hippocampal mouse neurons. Briefly: Ca2+ influx assay upon GABA application in immature. The series is classed as cell-based. Conditions: for Ca2+ influx upon GABA application: 10, 100 μM, GABA 100 μM, compared with DMSO-treated controls; for cell viability (fluorescence level upon KCl application): KCl 90 mM, 3DIV neurons.
Series [6] has as its system WT and Ts65Dn hippocampal neurons. Briefly: MQAE Cl− imaging in neuronal cultures. The series is classed as cell-based, mouse. Conditions: 10 μM. In outline: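 Hippocampal neurons from P2 WT and Ts65Dn pups were cultured on poly-L-lysine coverslips in Neurobasal-A/B-27. At 15 DIV they were loaded with 5 mM MQAE plus test compound (10 μM) or DMSO for 30 min at 37°C. Coverslips were then perfused with extracellular solution (pH 7.4) containing compound for 5 min at 25°C and imaged by confocal microscopy.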

Take `CCCC[C@]1(C2CCCC2)Cc2cc(OCC(=O)O)c(Cl)c(Cl)c2C1=O` [DIOA, R-(+)-[(2-n-Butyl-6,7-dichloro-2-cyclopentyl-2,3-dihydro-1-oxo-1H-inden-5-yl)oxy]acetic acid]: the KCC2 inhibition on KCC2 was found to be 37.6 ± 6.7%.

Usually inhibition stands for the share of the control response that was lost under treatment. Regarding `CCCCNc1cc(C(=O)O)cc(S(N)(=O)=O)c1Oc1ccccc1` [bumetanide], in the series on VPA mice and controls, the “diuretic effect (urine volume for 2 h)” value is listed as “significantly increased the urine volume”. The inhibition at 10 µM at NKCC2 turned out to be 82.7 ± 20.4%. Moreover, the “diuretic effect (urine volume for 2 h)” value in series [1] was “significantly increased the urine volume”. The “repetitive behaviors in the grooming task” value in series [2] is “non-significant trend toward WT levels”. Moreover, the “sociability during male-female interaction” value in series [3] is listed as “rescued poor sociability”. Moreover, the “inhibitory activity on GABAA receptors (GABA-evoked currents)” value with GABAA receptors is given as “this was not the case”. The “repetitive behaviors in the marble burying test” value in [4] was “significantly reduced repetitive behaviors”. Besides, in series [5], the “Ca2+ influx upon GABA application” value is “significantly reduced” and the “cell viability (fluorescence level upon KCl application)” value is recorded as “without affecting the cell viability”. Also, the “level of alleged NKCC1 inhibition in the Ca2+ influx assay compared with the Cl− influx assay” value in series [5] (10 and 100 μM) is listed as “corresponded to the levels obtained for the Cl^− influx assay”. Further, in series [6] (15 DIV WT neurons), the “[Cl−]i in wild-type (WT) neurons” value was “without significantly affecting”. The “[Cl−]i in Ts65Dn neurons” value in series [6] (mature (15 DIV) Ts65Dn neurons) is “restored aberrant [Cl^−]i to physiological levels”.

In the case of `NS(=O)(=O)c1cc(C(=O)O)c(NCc2ccco2)cc1Cl` [furosemide], the “inhibitory activity on GABAA receptors (GABA-evoked currents)” value in the series with GABAA receptors was “variable inhibitory activity”. Also, in series [5], the “Ca2+ influx upon GABA application” value is on record as “significantly reduced” and the “cell viability (fluorescence level upon KCl application)” value was “without affecting the cell viability”.
